{"source": "paper PMC3611965", "about": "(Nuclear medicine and biology, 2012)", "key": {"FAAH [1]": {"biological_target": "T1, FAAH (Mus musculus, UniProt O08914)", "T1 sequence (O08914 1-579)": "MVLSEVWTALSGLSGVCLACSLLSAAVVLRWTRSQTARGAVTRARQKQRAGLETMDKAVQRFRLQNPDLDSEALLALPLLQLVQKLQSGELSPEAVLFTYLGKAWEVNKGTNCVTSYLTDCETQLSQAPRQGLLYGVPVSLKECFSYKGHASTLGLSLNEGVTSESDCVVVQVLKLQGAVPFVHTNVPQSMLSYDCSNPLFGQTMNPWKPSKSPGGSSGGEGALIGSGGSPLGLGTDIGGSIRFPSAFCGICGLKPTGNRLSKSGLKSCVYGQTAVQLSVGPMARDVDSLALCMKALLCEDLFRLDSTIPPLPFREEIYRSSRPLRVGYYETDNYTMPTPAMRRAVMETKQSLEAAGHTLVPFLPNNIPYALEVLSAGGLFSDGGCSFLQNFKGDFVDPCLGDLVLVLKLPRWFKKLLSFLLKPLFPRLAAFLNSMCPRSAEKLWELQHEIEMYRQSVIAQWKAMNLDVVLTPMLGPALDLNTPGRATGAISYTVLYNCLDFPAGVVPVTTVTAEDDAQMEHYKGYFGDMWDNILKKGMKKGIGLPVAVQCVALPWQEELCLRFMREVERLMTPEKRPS", "assay": "in vitro competitive ABPP", "assay_type": "biochemical", "outline": "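Wild-type C57Bl/6J mouse brain membrane fractions (1 mg/mL total protein) were preincubated with varying test compound concentrations for 30 min at 37 °C. FP-Rh was then added (50 μM stock in DMSO) for another 30 min at 37 °C. Samples were quenched in SDS loading buffer and run on SDS-PAGE with in-gel fluorescence scanning. IC50 was calculated from band fluorescence.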"}, "FAAH [2]": {"biological_target": "T1, FAAH", "assay": "in vivo competitive ABPP of brains of treated mice", "settings": "C57Bl/6 mice, 10 mg/kg i.p. or p.o., 1 h, gel-based ABPP", "outline": "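Wild-type C57Bl/6J mice got test compound or vehicle (18:1:1 PBS:Emulphor:ethanol) and were killed after 1 h. Half-brains were frozen in liquid N2, washed in cold PBS, dounce-homogenized and sonicated, then spun at 1000×g (10 min, 4 °C) and 145,000×g (45 min, 4 °C) into soluble and membrane fractions. These were diluted to 1 mg/mL and labelled with FP-Rh (30 min, 37 °C) for SDS-PAGE fluorescence profiling.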"}, "[3]": {"assay": "MDCK passive permeability", "assay_type": "in vitro ADME", "settings": "dog"}, "MDR1": {"biological_target": "MDR1 (Homo sapiens, UniProt P08183)", "sequence (P08183 whole entry, species assumed)": "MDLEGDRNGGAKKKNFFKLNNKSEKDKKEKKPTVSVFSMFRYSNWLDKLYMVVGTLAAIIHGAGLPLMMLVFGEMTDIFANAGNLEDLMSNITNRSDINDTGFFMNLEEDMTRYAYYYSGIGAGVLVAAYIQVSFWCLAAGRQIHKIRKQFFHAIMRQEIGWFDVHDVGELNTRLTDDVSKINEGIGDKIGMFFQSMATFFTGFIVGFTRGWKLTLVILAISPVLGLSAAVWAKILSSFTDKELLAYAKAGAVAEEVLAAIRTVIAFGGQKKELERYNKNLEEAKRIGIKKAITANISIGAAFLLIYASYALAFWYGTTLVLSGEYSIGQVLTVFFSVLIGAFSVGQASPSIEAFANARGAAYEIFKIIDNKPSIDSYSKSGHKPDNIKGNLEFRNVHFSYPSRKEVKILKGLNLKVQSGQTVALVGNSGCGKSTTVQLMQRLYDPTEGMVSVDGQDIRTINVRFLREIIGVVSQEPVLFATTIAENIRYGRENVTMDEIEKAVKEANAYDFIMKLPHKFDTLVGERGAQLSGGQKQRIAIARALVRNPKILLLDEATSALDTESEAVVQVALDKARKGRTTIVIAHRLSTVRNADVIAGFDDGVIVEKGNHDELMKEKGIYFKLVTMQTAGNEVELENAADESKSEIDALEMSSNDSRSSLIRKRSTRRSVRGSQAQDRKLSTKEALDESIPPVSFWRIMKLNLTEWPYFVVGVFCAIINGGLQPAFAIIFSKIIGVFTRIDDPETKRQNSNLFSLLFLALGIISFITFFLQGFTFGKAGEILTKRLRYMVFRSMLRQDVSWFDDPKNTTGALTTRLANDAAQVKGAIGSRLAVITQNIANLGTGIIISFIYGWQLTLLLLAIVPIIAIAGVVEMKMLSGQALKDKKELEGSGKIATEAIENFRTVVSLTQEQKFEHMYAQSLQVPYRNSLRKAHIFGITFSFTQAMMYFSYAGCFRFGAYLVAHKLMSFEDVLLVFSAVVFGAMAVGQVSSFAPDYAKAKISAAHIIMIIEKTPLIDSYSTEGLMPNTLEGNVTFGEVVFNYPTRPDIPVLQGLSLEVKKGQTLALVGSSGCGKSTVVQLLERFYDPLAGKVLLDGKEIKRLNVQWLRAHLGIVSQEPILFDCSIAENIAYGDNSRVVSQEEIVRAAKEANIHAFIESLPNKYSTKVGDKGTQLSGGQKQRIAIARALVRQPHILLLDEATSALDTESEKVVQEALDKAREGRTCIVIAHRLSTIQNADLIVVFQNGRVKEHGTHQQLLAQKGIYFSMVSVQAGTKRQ", "assay": "MDR1 efflux ratio", "assay_type": "in vitro ADME", "settings": "MDCK-MDR1"}}, "data": [{"smiles": "O=C(Nc1cccnn1)N1CCC(=Cc2cccc(Oc3ccc(OCCF)cn3)c2)CC1", "note": "[PF-9811, 4-(3-((5-(2-fluoroethoxy)pyridin-2-yl)oxy)benzylidene)-N-(pyridazin-3-yl)piperidine-1-carboxamide]", "values": [{"measurement": "IC50", "setting": "FAAH [1]", "result": 16, "unit": "nM"}, {"measurement": "fold less potent than parent 4", "setting": "FAAH [1]; FAAH, competitive ABPP, mouse brain proteome", "result": 5, "unit": "fold"}, {"measurement": "FAAH inhibition in brain in vivo", "setting": "FAAH [2]", "result": "completely inhibited"}, {"measurement": "off-targets among brain serine hydrolases in vivo", "setting": "FAAH [2]", "result": "no detectable off-targets"}, {"measurement": "Papp A→B", "setting": "[3]", "result": 18.2, "unit": "×10⁻⁶ cm/s"}, {"measurement": "efflux ratio", "setting": "MDR1", "result": 2.52}]}]}
